# Measured values from ChEMBL document CHEMBL3102834, “Discovery of 5-substituted pyrrolo[2,3-d]pyrimidine antifolates as dual-acting inhibitors of glycinamide ribonucleotide formyltransferase and 5-aminoimidazole-4-carboxamide ribonucleotide formyltransferase in de novo purine nucleotide biosynthesis: implications of inhibiting …” (J Med Chem, 2013).
# The source made the active and inactive calls. The calls are words filed in the database; no cut-off is given here.
# What was measured:
# [1] = Cytotoxicity against chinese hamster R2(VC) cells after 96 hrs by CellTitre-Blue fluorescence assay; assay type: functional, cell-based; settings: Cricetulus griseus
# Summary of the method: (§1)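 CHO sublines were grown in FF-RPMI/DFBS; transfectants were maintained with G418. Cells were exposed to antifolate (0–1 μM) for 96 h at 37 °C with 2 nM LCV (RT16) or 25 nM LCV (R2/PCFT4). PC43-10 cells were grown in standard RPMI1640/DFBS instead. FRα specificity was tested by adding 200 nM folic acid. Viable cells were read by CellTiter-Blue fluorescence (ex 560/em 590), and IC50 was taken from dose–response curves; means of 3–10 experiments.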
# R2 [2] = assay: Cytotoxicity against chinese hamster R2 cells expressing human PCFT4 after 96 hrs by CellTitre-Blue fluorescence assay; assay type: functional, cell-based, Cricetulus griseus; settings: R2, 96 h
# KB [3] = assay: Cell cycle arrest in human KB cells assessed as accumulation at G1/G0 phase at 1 uM after 48 hrs by propidium iodide staining-based flow cytometry relative to control; assay type: functional
# KB [4] = assay: (§2) Inhibition of GARFTase in human KB cells assessed as incorporation of [14C]-glycine into [14C]-formyl GAR incubated 30 mins prior to [14C]-glycine addition measured after 16 hrs by radiometric assay in presence of azaserin; assay type: cell-based
# Summary of the method: (§3)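 KB cells were preincubated 1 h in folate- and glutamine-free medium with 2 nM LCV and a range of drug concentrations. Azaserine (4 μM final) was added for 30 min, then 2 mM glutamine and [14C(U)]glycine (0.1 mCi/L) for 16 h at 37 °C. TCA extracts were ether-washed and run on AG1×8 anion exchange. [14C]formyl GAR was measured per mg protein, and IC50 was set against DMSO controls; three experiments.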
# [5] = as §2; assay type: cell-based; summary of the method: as §3
# KB [6] = assay: Induction of apoptosis in human KB cells assessed as late apoptotic cells at 1 uM after 96 hrs by Annexin V-FITC/7-AAD staining-based flow cytometry (reference value: 2.09%); assay type: functional
# KB [7] = assay: Cytotoxicity against human KB cells expressing human RFC/FRalpha/PCFT after 96 hrs by CellTitre-Blue fluorescence assay; assay type: functional, cell-based
# Summary of the method: (§4)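 KB cells were grown in FF-RPMI with DFBS and 2 nM LCV, exposed to antifolate (0–1 μM) for 96 h at 37 °C, and read by CellTiter-Blue fluorescence. IC50 was taken from dose–response curves relative to untreated cells. Protection arms added adenosine 60 μM, thymidine 10 μM, AICA 320 μM, or folic acid 200 nM. Means of 3–10 experiments.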
# KB [8] = assay: Cell cycle arrest in human KB cells assessed as accumulation at sub-G1 phase at 1 uM after 96 hrs by propidium iodide staining-based flow cytometry (reference value: 3.5%); assay type: functional
# KB [9] = assay: Cell cycle arrest in human KB cells assessed as accumulation at G1/G0 phase at 1 uM after 96 hrs by propidium iodide staining-based flow cytometry (reference value: 67.4%); assay type: functional
# [10] = Cytotoxicity against chinese hamster RT16 cells expressing human FRalpha after 96 hrs by CellTitre-Blue fluorescence assay in presence of folic acid; assay type: functional, cell-based; settings: Cricetulus griseus, RT16, 96 h; summary of the method: as §1
# KB [11] = assay: Cell cycle arrest in human KB cells assessed as accumulation at S phase at 1 uM after 96 hrs by propidium iodide staining-based flow cytometry (reference value: 15.9%); assay type: functional
# KB [12] = assay: Cytotoxicity against human KB cells expressing human RFC/FRalpha/PCFT after 96 hrs by CellTitre-Blue fluorescence assay in presence of folic acid; assay type: functional, cell-based; summary of the method: as §4
# R2 [13] = assay: Cytotoxicity against chinese hamster R2 cells after 96 hrs by CellTitre-Blue fluorescence assay; settings: Cricetulus griseus, R2, 96 h
# KB [14] = assay: Cytotoxicity against human KB cells expressing human RFC/FRalpha/PCFT after 96 hrs by CellTitre-Blue fluorescence assay in presence of thymidine/adenosine; assay type: functional, cell-based; summary of the method: as §4
# KB [15] = assay: Cell cycle arrest in human KB cells assessed as accumulation at G2/M phase at 1 uM after 96 hrs by propidium iodide staining-based flow cytometry (reference value: 13.2%); assay type: functional
# KB [16] = assay: Induction of apoptosis in human KB cells assessed as early apoptotic cells at 1 uM after 96 hrs by Annexin V-FITC/7-AAD staining-based flow cytometry (reference value: 0.485%); assay type: functional
# KB [17] = assay: Induction of apoptosis in human KB cells assessed as necrotic cells at 1 uM after 96 hrs by Annexin V-FITC/7-AAD staining-based flow cytometry (RVB = 7.80%); assay type: functional
# [18] = Cytotoxicity against chinese hamster PC43-10 cells expressing human RFC after 96 hrs by CellTitre-Blue fluorescence assay; assay type: functional, cell-based; settings: Cricetulus griseus, PC43-10, 96 h; summary of the method: as §1
# KB [19] = assay: Cytotoxicity against human KB cells expressing human RFC/FRalpha/PCFT after 96 hrs by CellTitre-Blue fluorescence assay in presence of adenosine/AICA/thymidine; assay type: functional, cell-based; summary of the method: as §4
# KB [20] = assay: Induction of apoptosis in human KB cells assessed as viable cells at 1 uM after 96 hrs by Annexin V-FITC/7-AAD staining-based flow cytometry (RVB = 89.6%); assay type: functional; settings: read-out: Activity
# KB [21] = assay: Cytotoxicity against human KB cells expressing human RFC/FRalpha/PCFT assessed as depletion of ATP pools at 1 uM after 24 hrs by ion-pair HPLC analysis; assay type: functional
# Summary of the method: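 KB cells in FF-RPMI/10% DFBS with 2 mM glutamine and 2 nM LCV were exposed to 1 μM drug for 24 h. They were trypsinized and washed, and nucleotides were extracted. ATP was quantified by reversed-phase ion-pair HPLC on a C18 column. Results are means ± standard errors.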
# [22] = Cytotoxicity against chinese hamster RT16 cells expressing human FRalpha after 96 hrs by CellTitre-Blue fluorescence assay; assay type: functional, cell-based; settings: Cricetulus griseus, RT16, 96 h; summary of the method: as §1
# [23] = molecular target: Folate receptor alpha (Homo sapiens) (UniProt P15328); assay: Displacement of [3H]folic acid from human FRalpha expressed in chinese hamster RT16 cells after 15 mins by scintillation counting analysis; assay type: cell-based
# Summary of the method: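 FRα-expressing RT16 CHO cells (~1.5 × 10^6) were grown as monolayers. Bound folates were stripped with ice-cold acetate buffer (pH 3.5), then neutralised with HEPES-buffered saline (pH 7.4). Cells were then competed with [3H]folic acid against graded unlabelled ligand. Bound label read by scintillation, normalised to Folin-phenol protein (pmol/mg). Relative affinity = inverse molar ratio for 50% displacement, folic acid set at 1. Three experiments.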
# [24] = molecular target: Bifunctional purine biosynthesis protein ATIC (Homo sapiens) (UniProt P31939); assay: Inhibition of AICARFTase in human KB cells assessed as phosphorylated AMPK at 1 mM after 48 hrs by Western blot analysis; assay type: cell-based
# Summary of the method: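 KB cells were treated for 48 h with 10 μM thymidine, or with AMPK activators (metformin 10 mM, AICA 1 mM, AICAR 1 mM) against a water/DMSO vehicle. Cells were sonicated in 10 mM Tris-HCl pH 7.0 with protease/phosphatase inhibitors. 90 μg protein was run on 4–20% SDS gels and blotted for phospho-AMPK, total AMPK and β-actin, with infrared detection.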
# KB [25] = assay: Cytotoxicity against human KB cells at 1 mM after 96 hrs by CellTitre-Blue fluorescence assay; assay type: functional; settings: read-out: GI
# Summary of the method: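 KB cells were exposed for 96 h at 37 °C to metformin (0–10 mM) or AICA (0–2 mM) in FF-RPMI/DFBS with 2 nM LCV. Growth was read by CellTiter-Blue fluorescence relative to drug-free cells.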
# KB [26] = assay: Cytotoxicity against human KB cells expressing human RFC/FRalpha/PCFT after 96 hrs by CellTitre-Blue fluorescence assay in presence of thymidine; assay type: functional, cell-based; summary of the method: as §4
# KB [27] = assay: Cytotoxicity against human KB cells expressing human RFC/FRalpha/PCFT after 96 hrs by CellTitre-Blue fluorescence assay in presence of AICA; assay type: functional, cell-based; summary of the method: as §4
# KB [28] = assay: Cytotoxicity against human KB cells expressing human RFC/FRalpha/PCFT after 96 hrs by CellTitre-Blue fluorescence assay in presence of adenosine; assay type: functional, cell-based; summary of the method: as §4
# [29] = molecular target: T1, Reduced folate transporter (Homo sapiens) (UniProt P41440); assay: Inhibition of human RFC expressed in chinese hamster PC43-10 cells assessed as reduction of [3H]MTX uptake at 10 uM after 48 hrs by scintillation counting analysis relative to control; assay type: cell-based
# T1 sequence (whole entry): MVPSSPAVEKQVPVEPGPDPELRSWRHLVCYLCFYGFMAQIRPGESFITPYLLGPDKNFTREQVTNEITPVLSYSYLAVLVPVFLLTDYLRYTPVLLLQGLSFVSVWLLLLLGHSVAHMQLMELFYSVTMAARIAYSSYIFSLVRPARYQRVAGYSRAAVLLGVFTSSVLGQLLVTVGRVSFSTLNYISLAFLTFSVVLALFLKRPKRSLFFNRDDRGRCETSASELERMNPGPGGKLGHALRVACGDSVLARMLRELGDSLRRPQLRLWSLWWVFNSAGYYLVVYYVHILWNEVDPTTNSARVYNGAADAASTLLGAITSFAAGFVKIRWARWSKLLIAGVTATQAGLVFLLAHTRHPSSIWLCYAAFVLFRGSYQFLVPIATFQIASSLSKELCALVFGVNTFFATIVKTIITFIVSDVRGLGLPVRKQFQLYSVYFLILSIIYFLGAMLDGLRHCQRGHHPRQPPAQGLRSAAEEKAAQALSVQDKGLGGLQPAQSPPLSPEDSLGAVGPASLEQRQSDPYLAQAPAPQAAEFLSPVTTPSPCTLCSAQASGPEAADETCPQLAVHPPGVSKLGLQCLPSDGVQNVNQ
# Summary of the method: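 PC43-10 CHO cells expressing human RFC (~1.5 × 10^6) were seeded 48 h before assay. Uptake of 0.5 μM [3H]MTX was run in Hank's balanced salts for 2 min at 37 °C, with or without 10 μM unlabelled inhibitor, and stopped with ice-cold PBS. Cells were dissolved in 0.5 N NaOH, counted by scintillation and normalised to Folin-phenol protein (pmol/mg). RFC-null R2 cells gave baseline. Three experiments.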
# Sequence of Folate receptor alpha (Homo sapiens) (P15328 25-234 limits assumed): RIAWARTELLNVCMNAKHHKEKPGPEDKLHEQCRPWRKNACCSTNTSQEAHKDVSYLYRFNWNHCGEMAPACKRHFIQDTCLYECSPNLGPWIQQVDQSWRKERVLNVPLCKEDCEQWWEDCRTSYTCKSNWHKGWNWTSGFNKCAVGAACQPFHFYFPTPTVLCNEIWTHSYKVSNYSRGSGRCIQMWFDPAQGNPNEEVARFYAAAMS
# Sequence of Bifunctional purine biosynthesis protein ATIC (Homo sapiens) (P31939 whole entry, looked up): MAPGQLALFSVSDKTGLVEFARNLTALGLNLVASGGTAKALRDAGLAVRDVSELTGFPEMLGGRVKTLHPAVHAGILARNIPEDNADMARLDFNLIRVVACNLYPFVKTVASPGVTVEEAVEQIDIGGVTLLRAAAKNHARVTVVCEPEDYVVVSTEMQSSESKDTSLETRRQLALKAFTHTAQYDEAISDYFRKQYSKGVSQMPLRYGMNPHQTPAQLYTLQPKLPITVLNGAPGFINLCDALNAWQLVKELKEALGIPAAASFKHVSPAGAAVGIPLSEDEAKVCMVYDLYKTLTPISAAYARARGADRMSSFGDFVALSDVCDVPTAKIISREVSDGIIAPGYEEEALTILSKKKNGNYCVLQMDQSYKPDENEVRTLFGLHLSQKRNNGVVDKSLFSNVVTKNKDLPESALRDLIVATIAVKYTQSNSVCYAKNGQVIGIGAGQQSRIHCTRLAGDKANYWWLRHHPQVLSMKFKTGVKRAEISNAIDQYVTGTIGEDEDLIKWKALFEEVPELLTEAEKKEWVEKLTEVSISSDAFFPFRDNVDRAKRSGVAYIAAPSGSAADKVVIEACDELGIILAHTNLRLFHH
smiles,measurement,setting,value
Nc1nc2[nH]c(CCCCCc3ccc(C(=O)N[C@@H](CCC(=O)O)C(=O)O)cc3)cc2c(=O)[nH]1,IC50,[1],> 1000 nM
same,IC50,R2 [2],> 1000 nM
Nc1nc2[nH]cc(CCc3ccc(C(=O)N[C@@H](CCC(=O)O)C(=O)O)cc3)c2c(=O)[nH]1 [PEMETREXED],Activity,KB [3],Active
same,inhibition,KB [4],Dose-dependent effect
same,IC50,[5],11.7 nM
same,Activity,KB [6],4.56%
same,IC50,[1],> 1000 nM
same,IC50,KB [7],9.94 nM
same,Activity,KB [8],17.3%
same,Activity,KB [9],47.8%
same,IC50,[10],> 1000 nM
same,Activity,KB [11],27.5%
same,IC50,KB [12],690 nM
same,IC50,R2 [13],> 1000 nM
same,Activity,KB [14],inactive
same,Activity,KB [15],7.5%
same,Activity,KB [16],30.6%
same,Activity,KB [17],0.271%
same,IC50,[18],30.6 nM
same,Activity,KB [19],Active
same,viability at 1 µM,KB [20],64.6%
same,inhibition at 1 µM,KB [21],60%
same,IC50,[22],18.2 nM
CN(Cc1cnc2nc(N)nc(N)c2n1)c1ccc(C(=O)N[C@@H](CCC(=O)O)C(=O)O)cc1 [METHOTREXATE],IC50,[1],> 1000 nM
same,inhibition,[23],inactive
NC(=O)c1[nH]cnc1N,inhibition,[24],inactive
same,inhibition of growth at 1000 µM,KB [25],20%
Nc1nc2[nH]cc(Cc3ccc(C(=O)N[C@@H](CCC(=O)O)C(=O)O)cc3)c2c(=O)[nH]1,IC50,[1],> 1000 nM
same,IC50,[10],> 1000 nM
same,IC50,R2 [13],> 1000 nM
same,IC50,R2 [2],> 1000 nM
Nc1nc2[nH]cc(CCCCCc3ccc(C(=O)N[C@@H](CCC(=O)O)C(=O)O)cc3)c2c(=O)[nH]1,Activity,KB [26],Active
same,IC50,[1],> 1000 nM
same,Activity,KB [27],inactive
same,Activity,KB [28],inactive
same,IC50,[10],> 1000 nM
same,IC50,R2 [13],> 1000 nM
same,IC50,R2 [2],> 1000 nM
Nc1nc2[nH]c(CCCCc3ccc(C(=O)N[C@@H](CCC(=O)O)C(=O)O)cc3)cc2c(=O)[nH]1,inhibition,KB [4],Dose-dependent effect
same,IC50,[5],5.71 nM
same,Activity,KB [6],28.8%
same,IC50,[1],> 1000 nM
same,Activity,KB [8],45.1%
same,Activity,KB [9],22.3%
same,inhibition,[29],< 25%
same,Activity,KB [11],31.4%
same,Activity,[23],Active
same,Activity,KB [15],1.2%
same,Activity,KB [16],35.5%
same,Activity,KB [17],0.748%
same,viability at 1 µM,KB [20],35%
